Results from the RNAGym collection of RNA variant scans (doi:10.1126/science.aae0568).
This sample holds only a part of the variants without activity.

B1: tRNA (parent)
chain: GUUCCGUUGGCGUAAUGGUAACGCGUCUCCCUCCUAAGGAGAAGACUGCGGGUUCGAGUCCCGUACGGAACG

Variants of: B1
Experiment: yeast fitness relative to wild type (ratio to wild type); higher = fitter; tRNA-Arg(CCU), competitive growth, 37 C, YPD
Procedure, shortened: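 Amplicons of the tRNA-Arg(CCU) gene were sequenced, 100-nucleotide paired-end, from the start population and from each end population of a pooled yeast competition. The competition, in six parallel replicates, lasted 24 hours in YPD at 37°C. Fitness relative to wild type was calculated from changes in genotype frequencies. Genotypes had to have ≥ 100 starting reads, and estimates < 0.5 were set to 0.5.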

Variant	yeast fitness
C24G C30U U32A A45G C62U	≤ 0.5
C24U A43C A70U	0.59
C24G G38C C62A	0.852
C24G C33U A37U C49G U64C	≤ 0.5
C24G G68A	0.653
C24G C31U	0.571
C24G C31A	0.526
C24U A37C G50C	0.547
C24U C30G A45C A70C	≤ 0.5
C24A G44A U54C G56C	≤ 0.5
C24G C33G A36C A37C A42C	0.505
C24A C33A C49U U54G A70C	≤ 0.5
C24G A36C C55U	≤ 0.5
C24G C27U C33U G50A	≤ 0.5
C24G C27U C33U G50C	≤ 0.5
C24U A69G	0.998
C24A C61U G67A	≤ 0.5
C24U A40C G68C	0.502
C24G A43C C46G U53G C61U	≤ 0.5
C24A G67A	0.709
C24A G67U	0.669
C24A G67C	0.74
C24A C55A A65G	≤ 0.5
C24G A36G U64C A65U	≤ 0.5

Variant	yeast fitness
C24G A42U	0.559
C24G G44A	0.568
C24G G44C	0.66
C24G G25C C30G U32C G58A C60U	≤ 0.5
C24G G50A C55G	≤ 0.5
C24G U28C A43U C60A	≤ 0.5
C24G U64A A70C	≤ 0.5
C24G C33G A36C A37C A42C A65U	≤ 0.5
C24G C29G A37G G52A C62U	≤ 0.5
C24U C27U	0.972
C24U C27G	0.602
C24G A36G A57C C61U	≤ 0.5
C24G C31A A42G A43U	≤ 0.5
C24A U26A C55A	≤ 0.5
C24A C33U	0.601
C24A C33G	0.705
C24G G44C G68U	0.663
C24U C27U C29G G38C A42C	0.577
C24G C46U A69U	0.595
C24G G52A	0.566
C24G G52C	≤ 0.5
C24A U26A	0.57
C24U A65G	0.924
C24U A65U	0.894

Variant	yeast fitness
C24G A36C A40C A42U	≤ 0.5
C24U C27G G63A	0.536
C24G U28C C31G C66U	≤ 0.5
C24G A36U	≤ 0.5
C24G A36C	0.531
C24G C29U G51C	0.576
C24G A70C	0.666
C24U A45C G67A A70U	≤ 0.5
C24A U26A C31A C55A U64C	≤ 0.5
C24G C29A A43U G68C	0.561
C24U A36G U47A	0.529
C24U A36U A43G	0.509
C24U A45C C49U	0.791
C24G U32G A36G C60A A65U	≤ 0.5
C24G C27U A37G	0.536
C24A C62U A70U	0.543
C24A C62U A70C	≤ 0.5
C24G A36G A45G	≤ 0.5
C24G U26A C33U	≤ 0.5
C24U A37G A43G C49A	≤ 0.5
C24G C31G A36G G44A A69G	≤ 0.5
C24A G68U	0.654
C24A U26C U54A C60U A69C	0.819
C24A G25C U47A	≤ 0.5

Variant	yeast fitness
C24G C27U C33U G50C G63A G68A	0.528
C24G G25C C30G U32C A70C	0.533
C24U C31G U54C C62G	≤ 0.5
C24G A36G U53A	0.555
C24G C27U A40U U59C	≤ 0.5
C24G G25C C66A	≤ 0.5
C24G U26C	0.688
C24G A40G A43G	≤ 0.5
C24U A45C G58C	0.554
C24G C34U U35A A65U	0.578
C24U C29A U32A C46G A70C	≤ 0.5
C24G C49A	≤ 0.5
C24G A37U U47A	≤ 0.5
C24G G25C A45G C60A	0.617
C24G C31G G50A G68C	≤ 0.5
C24U C27A C30U C46G	≤ 0.5
C24A U32A G50C	≤ 0.5
C24G C66A	0.576
C24A C34U A40C	≤ 0.5
C24G A40C A45U	≤ 0.5
C24U A40U G68U A70C	≤ 0.5
C24G A37U C55U G67C	≤ 0.5
C24U A42G G50A	≤ 0.5
C24G A43G C49U C55G	0.643

Variant	yeast fitness
C24A G41A G44A U53A C66U	≤ 0.5
C24U A43G C60A	≤ 0.5
C24U C31G A37G	0.529
C24G A37G A43U C62G	0.77
C24A G39A C60A C66U	≤ 0.5
C24G U54C C55A A65U	≤ 0.5
C24A G48A U53G	≤ 0.5
C24A U26G C61U	≤ 0.5
C24A U32A C55A G68C	≤ 0.5
C24U C30U C60A	0.532
C24U C27U U53G C60A A70G	≤ 0.5
C24A C33A C49U U54G	0.58
C24A G51A C60U G67A	≤ 0.5
C24G C27U C33U G50C A69U	≤ 0.5
C24G A69C	0.617
C24G A43G	0.573
C24G C33U A70G	≤ 0.5
C24U C27G G38C A57U C60A C62G	≤ 0.5
C24U C27G C61G	≤ 0.5
C24U A36G G63C	≤ 0.5
C24U C29G A43C C55G G68A	≤ 0.5
C24A C33G C34U G58C C62U	≤ 0.5
C24A C60G	0.51
C24U A36C A45U	0.513

Variant	yeast fitness
C24G A36C A42U A43G	≤ 0.5
C24U C31A C33A C34U C46A A69C	0.546
C24U A43U C49U C66U	0.576
C24G C29A C30U G50A C62U	≤ 0.5
C24G U28G C33U A42U G50A A70U	≤ 0.5
C24G U26A C33U U54A	0.609
C24G A36C U54G	≤ 0.5
C24G C27U C33U G52C A65G	≤ 0.5
C24G A37G C55U	≤ 0.5
C24G C33U A37U G67A	≤ 0.5
C24G G50C	0.543
C24G G50A	0.616
C24A U47G G68A	≤ 0.5
C24G C33G U53C C55U	0.567
C24G U53G A57G	0.545
C24U C30A G50A	0.587
C24G C31A C33U U35A A57G	0.529
C24G C34G A69U	≤ 0.5
C24G G58C C62U	≤ 0.5
C24A C33A C49U U54G G56A	≤ 0.5
C24G G25A C30G	≤ 0.5
C24G A42C C66U	≤ 0.5
C24G G39C C60U A65U	≤ 0.5
C24G U59G A65U	0.659

Variant	yeast fitness
C24U A43G	1.02
C24G G48A G58C	0.735
C24U A42U G51C	≤ 0.5
C24G A37U A42G	≤ 0.5
C24A G48C A70U	≤ 0.5
C24G C29U G50A	≤ 0.5
C24G G56C U59C	≤ 0.5
C24A G56C C61G	≤ 0.5
C24U A45G C46G C55G A69C	≤ 0.5
C24G C30U G44C	≤ 0.5
C24A C61A G67A	≤ 0.5
C24G G25C U35A G52A	≤ 0.5
C24G C27G A37G	0.575
C24G U26A A65C	≤ 0.5
C24U A36G C55G	≤ 0.5
C24A C34A A37G A57G A65G	0.544
C24G C30U C31U C61U G67C	≤ 0.5
C24U C27A G50U	≤ 0.5
C24G G41A G44A U53A C66U	≤ 0.5
C24G C31A U64A	≤ 0.5
C24G G38C C46A	≤ 0.5
C24G C31A C66U	≤ 0.5
C24G C30U C46A	0.616
